The structures appear in SMILES notation.

Experiment [1] deals with Rattus norvegicus. Nature of the experiment: Compound was evaluated for its gastroulcerogenic effect in rats at a peroral dose of 200 mg/kg, P<0.05. The class given is functional. As to conditions: route oral.
For experiment [2], the system named is Rattus norvegicus. The experiment is described as follows: Compound was evaluated for its antiinflammatory activity in the cotton pellet induced granuloma(CPG) in normal rats at the dose 3 mg/kg p.o. The settings on record: po, read-out: Inhibition.
Experiment [3] deals with Rattus norvegicus. The experiment is described as follows: Compound was evaluated for its antiinflammatory activity by adjuvant-induced polyarthritis test in rats at a dosage of 1 mg/kg administered orally. The class given is functional. As to conditions: route oral. The method in brief:
(§1)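 Female Wistar rats (130–150 g), 8 per dose. Killed Mycobacterium butyricum (0.6 mg in 0.1 mL mineral oil) was injected into the right hind plantar aponeurosis. Oral dosing in 0.5% methocel, once daily, curative scheme from day 14 to day 27. Read-outs: percent change in hind-paw volume versus controls; Newbould 0–4 lesion scores for front paws, tail and ears; plasma inflammation units by nephelometric turbidity before and after 30 min at 56 °C on day 27.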

Experiment [4] is filed under the species Rattus norvegicus. The experiment is described as follows: Compound was evaluated for its antipyretic activity by antipyresis effect in comparison with that of Aspirin. Format: functional. The method in brief:
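Male Sprague-Dawley rats (120–150 g), 6 per dose, starved 18 h and kept at 24 °C; rats above 38 °C were excluded. Fever was induced by subcutaneous 1 mL of filtered 5% peptone preincubated 48 h at 37 °C. Oral doses as in the analgesic test (top dose one-fifth of LD50, stepping down). Rectal thermocouple readings from 4 h after injection, then hourly for 4 h. Activity relative to aspirin = 1.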

Experiment [5] is filed under the species Rattus norvegicus. The experiment is described as follows: Compound was evaluated for its analgesic activity by Randall-Selitto test in comparison with that of Aspirine. Format: functional. Put shortly:
(§2)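 Randall–Selitto pain threshold, measured on the inflamed right hind paw of male Wistar rats (170–200 g), 10 per dose. Edema was induced with 0.1 mL of 20% yeast suspension in saline. Oral dosing in 0.5% methocel (10 mL/kg), highest dose one-fifth of LD50, then scaling down through 100, 50, 20, 10, 5 and 2 mg/kg. Threshold read before dosing, then hourly for 6 h. Potency expressed relative to aspirin = 1.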

In experiment [6] the test system is Rattus norvegicus. The experiment is described as follows: (§3) Compound was evaluated for its antiinflammatory activity by adjuvant-induced polyarthritis test in rats at a dosage of 200 mg/kg administered orally. The class given is functional. As to conditions: route oral. Put shortly:
as §1

For experiment [7], the species on record is Rattus norvegicus. The experiment is described as follows: Compound was evaluated for its analgesic activity by Randall-Selitto test in comparison with that of Aspirin. The class given is functional. Put shortly: as §2
The subject of experiment [8] is Rattus norvegicus. The experiment is described as follows: Compound was evaluated for its antiinflammatory activity in the cotton pellet induced granuloma (CPG) in normal rats at the dose 200 mg/kg p.o. As to conditions: route oral. Format: functional. Put shortly:
(§4)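 Male Wistar rats (150–180 g), 7 per group. Two sterile 50 mg cotton pellets were implanted subcutaneously in the interscapular region under ether. Oral dosing in 0.5% methocel (10 mL/kg) daily for 6 days, starting 6 h after surgery. Animals were killed 24 h after the last dose; pellets with granuloma were dried 24 h at 80 °C. Percent inhibition versus vehicle controls.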

The test system of experiment [9] is Rattus norvegicus. The experiment is described as §3. Format: functional. On the set-up: unit not given beside the values. As to conditions: route oral. The method in brief:
as §1

In experiment [10] the test system is Rattus norvegicus. Nature of the experiment: Antiinflammatory activity was measured as the percentage inhibition of edema in carrageenan induced rat paw after peroral administration of 100 mg/kg of compound. As to conditions: route oral. The class given is functional. The method in brief:
(§5)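 Female Wistar rats (120–150 g), 10 per dose, dosed orally with an aqueous suspension in 0.5% methocel (10 mL/kg) 1 h before 0.05 mL of 1% carrageenin in saline was injected into the right hind paw aponeurosis. Paw volume was read plethysmographically at injection and 4 h later. Inhibition is given relative to vehicle controls. Screening dose 200 mg/kg; 100 mg/kg was tested when inhibition exceeded 30%. Student's t test.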

The subject of experiment [11] is Rattus norvegicus. Nature of the experiment: Antiinflammatory activity measured as the percentage inhibition of edema in carrageenan induced rat paw after peroral administration of 200 mg/kg of compound. Format: functional. As to conditions: route oral. The method in brief: as §5
Experiment [12] is filed under the species Rattus norvegicus. The experiment is described as follows: Compound was evaluated for its gastroulcerogenic effect with respect to treated and control groups. Treated and control groups are not statistically different when the index is <1; P<0.05. The class given is functional.
Experiment [13] concerns Rattus norvegicus. Nature of the experiment: Compound was evaluated for its antiinflammatory activity in the cotton pellet induced granuloma(CPG) in normal rats at the dose 200 mg/kg p.o. The class given is functional. As to conditions: route oral. Put shortly: as §4

For `COc1ccc2c(c1)c(CC(=O)O)c(C)n2C(=O)c1ccc(Cl)cc1` [INDOMETHACIN], in [1], the Ulcerogenic index is on record as 1.5. In addition, the inhibition in vivo at 3 mg/kg in [2] is 41%. Besides, in experiment [3], the Arthritis scores is reported as 65, the Inflammation units is 82 and the “Mean volume of hind paws” value is on record as 52. Moreover, the Activity in experiment [4] turned out to be 15.4. The molecule further showed an Activity in experiment [5] of 34.
For `COc1ccc(-c2nc3c4ccccc4ccc3n2C)cc1`, in experiment [6], the Arthritis scores is reported as 40. In addition, the Inflammation units in experiment [6] is on record as 46. Further, the Activity in experiment [7] turned out to be 1.2; in experiment [4], 1. Also, the Ulcerogenic index in experiment [1] is 0.31. In addition, the inhibition in vivo at 200 mg/kg in experiment [8] came out at 40%; in experiment [11], 53%. Also, in experiment [9], the “Mean volume of hind paws” value is recorded as 33. In experiment [10], this molecule yielded an inhibition in vivo at 100 mg/kg of 41%.
For the molecule `Cn1c(-c2ccccc2)nc2c3ccccc3ccc21`, in [12], the Ulcerogenic index is reported as 0.33. The same molecule showed an inhibition in vivo at 100 mg/kg in [10] of 37%. In addition, the inhibition in vivo at 200 mg/kg is 42% in experiment [11] and 24% in experiment [13]. Moreover, the Activity in experiment [4] came to 9.1; in experiment [5], 0.9.

Source of the values: ChEMBL document CHEMBL1122649, “3-Alkyl-2-aryl-3H-naphth[1,2-d]imidazoles, a novel class of nonacidic antiinflammatory agents” (J Med Chem, 1984).
